Data published in ChEMBL document CHEMBL5678818, “Discovery of potent SOS1 inhibitors that block RAS activation via disruption of the RAS-SOS1 interaction” (Proc Natl Acad Sci U S A, 2019).
Calls of active or inactive are those of the source. No cut-off for these calls is given here.

Legend:
[1] = system: K562; test: Effect on total ERK level in human K562 cells incubated for 60 mins by HTRF analysis; type: functional, cell-based
In short: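 K-562 cells (wild-type KRAS) were sourced from ATCC. Cells were incubated with compound for 60 min, and total ERK was quantified alongside pERK.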

[2] = target: Phosphatidylinositol 3-kinase catalytic subunit type 3 (Homo sapiens) (UniProt Q8NEB9); test: Inhibition of VPS34 (unknown origin) assessed as residual activity at 1000 nM by KINOMEscan analysis relative to control
Chain of Phosphatidylinositol 3-kinase catalytic subunit type 3 (Homo sapiens) (Q8NEB9 whole entry): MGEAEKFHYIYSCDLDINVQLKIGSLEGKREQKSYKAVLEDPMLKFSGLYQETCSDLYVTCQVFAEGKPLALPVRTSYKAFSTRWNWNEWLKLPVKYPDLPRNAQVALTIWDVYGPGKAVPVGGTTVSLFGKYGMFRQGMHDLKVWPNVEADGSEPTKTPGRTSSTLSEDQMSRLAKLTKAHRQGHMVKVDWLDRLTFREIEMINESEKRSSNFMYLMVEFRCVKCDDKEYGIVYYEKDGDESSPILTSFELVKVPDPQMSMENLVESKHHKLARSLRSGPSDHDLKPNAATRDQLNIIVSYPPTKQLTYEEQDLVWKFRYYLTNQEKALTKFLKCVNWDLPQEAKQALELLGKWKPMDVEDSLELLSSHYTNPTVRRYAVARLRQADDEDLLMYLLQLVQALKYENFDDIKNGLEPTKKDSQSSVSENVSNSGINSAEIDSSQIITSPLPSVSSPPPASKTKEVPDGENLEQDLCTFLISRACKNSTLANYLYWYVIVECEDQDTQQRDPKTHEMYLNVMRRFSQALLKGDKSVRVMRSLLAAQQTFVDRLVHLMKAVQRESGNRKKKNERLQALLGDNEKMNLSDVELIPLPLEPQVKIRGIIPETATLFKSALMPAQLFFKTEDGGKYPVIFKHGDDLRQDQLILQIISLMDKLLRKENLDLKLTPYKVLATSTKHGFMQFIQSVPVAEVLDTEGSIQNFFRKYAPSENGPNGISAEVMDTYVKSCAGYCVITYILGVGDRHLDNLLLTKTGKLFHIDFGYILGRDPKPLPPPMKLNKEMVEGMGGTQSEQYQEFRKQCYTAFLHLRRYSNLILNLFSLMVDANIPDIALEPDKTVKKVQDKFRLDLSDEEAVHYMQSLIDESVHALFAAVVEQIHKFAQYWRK

[3] = system: Tyrosine-protein kinase ABL1 (Homo sapiens), P00519 [E255K]; test: Inhibition of phosphorylated ABL1 E255K mutant (unknown origin) assessed as residual activity at 100 nM by KINOMEscan analysis relative to control
Chain of Tyrosine-protein kinase ABL1 (Homo sapiens), P00519 [E255K] (P00519 whole entry E255K): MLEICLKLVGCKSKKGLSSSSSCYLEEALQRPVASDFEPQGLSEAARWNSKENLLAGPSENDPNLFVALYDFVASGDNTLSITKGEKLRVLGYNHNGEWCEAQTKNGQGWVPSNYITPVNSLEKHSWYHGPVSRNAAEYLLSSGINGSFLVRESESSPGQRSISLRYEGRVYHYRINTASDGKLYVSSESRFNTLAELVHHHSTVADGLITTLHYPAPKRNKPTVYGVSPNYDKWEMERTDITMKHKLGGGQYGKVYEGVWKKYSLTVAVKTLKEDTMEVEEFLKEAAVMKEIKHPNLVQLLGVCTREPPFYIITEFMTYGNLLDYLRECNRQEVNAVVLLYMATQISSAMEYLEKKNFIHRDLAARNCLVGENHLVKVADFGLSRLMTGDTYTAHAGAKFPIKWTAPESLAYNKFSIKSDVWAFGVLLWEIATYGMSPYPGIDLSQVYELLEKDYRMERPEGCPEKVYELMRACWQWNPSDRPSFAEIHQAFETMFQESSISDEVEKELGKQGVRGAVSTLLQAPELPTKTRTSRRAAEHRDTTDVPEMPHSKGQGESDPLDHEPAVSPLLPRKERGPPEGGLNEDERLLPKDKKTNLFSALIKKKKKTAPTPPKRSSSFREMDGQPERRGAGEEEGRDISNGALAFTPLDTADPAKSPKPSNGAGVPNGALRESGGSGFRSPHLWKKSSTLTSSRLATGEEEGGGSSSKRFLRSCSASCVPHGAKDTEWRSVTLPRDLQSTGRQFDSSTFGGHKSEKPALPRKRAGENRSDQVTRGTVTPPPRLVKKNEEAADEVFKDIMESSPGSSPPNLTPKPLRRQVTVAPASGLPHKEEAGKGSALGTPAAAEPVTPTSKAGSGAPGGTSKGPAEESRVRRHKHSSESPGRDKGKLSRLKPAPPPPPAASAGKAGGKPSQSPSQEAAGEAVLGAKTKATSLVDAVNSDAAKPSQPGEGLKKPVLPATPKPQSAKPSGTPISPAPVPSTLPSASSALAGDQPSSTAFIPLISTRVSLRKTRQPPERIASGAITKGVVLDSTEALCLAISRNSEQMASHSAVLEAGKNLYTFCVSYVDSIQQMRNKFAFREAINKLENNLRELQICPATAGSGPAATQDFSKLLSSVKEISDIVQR

[4] = target: T1, Homeodomain-interacting protein kinase 4 (Homo sapiens) (UniProt Q8NE63); test: Inhibition of HIPK4 (unknown origin) assessed as residual activity at 100 nM by KINOMEscan analysis relative to control
T1 sequence (whole entry): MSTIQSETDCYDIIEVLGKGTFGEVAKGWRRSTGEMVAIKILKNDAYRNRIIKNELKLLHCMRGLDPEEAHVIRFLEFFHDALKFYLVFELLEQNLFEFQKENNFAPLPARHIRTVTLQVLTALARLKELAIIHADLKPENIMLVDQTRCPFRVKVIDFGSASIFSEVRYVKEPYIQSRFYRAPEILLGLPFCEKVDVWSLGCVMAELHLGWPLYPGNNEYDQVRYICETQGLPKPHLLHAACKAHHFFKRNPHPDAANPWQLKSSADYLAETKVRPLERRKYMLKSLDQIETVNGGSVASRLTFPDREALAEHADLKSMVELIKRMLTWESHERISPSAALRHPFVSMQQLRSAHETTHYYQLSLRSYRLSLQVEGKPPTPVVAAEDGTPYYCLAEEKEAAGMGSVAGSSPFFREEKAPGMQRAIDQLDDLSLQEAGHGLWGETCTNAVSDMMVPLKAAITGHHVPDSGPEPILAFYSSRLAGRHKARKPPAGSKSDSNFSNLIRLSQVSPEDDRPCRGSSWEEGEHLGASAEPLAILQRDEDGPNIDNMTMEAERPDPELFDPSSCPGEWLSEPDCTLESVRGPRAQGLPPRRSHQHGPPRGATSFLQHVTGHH

[5] = target: T2, Myotonin-protein kinase (Homo sapiens) (UniProt Q09013); test: Inhibition of DMPK (unknown origin) assessed as residual activity at 100 nM by KINOMEscan analysis relative to control
T2 sequence (whole entry): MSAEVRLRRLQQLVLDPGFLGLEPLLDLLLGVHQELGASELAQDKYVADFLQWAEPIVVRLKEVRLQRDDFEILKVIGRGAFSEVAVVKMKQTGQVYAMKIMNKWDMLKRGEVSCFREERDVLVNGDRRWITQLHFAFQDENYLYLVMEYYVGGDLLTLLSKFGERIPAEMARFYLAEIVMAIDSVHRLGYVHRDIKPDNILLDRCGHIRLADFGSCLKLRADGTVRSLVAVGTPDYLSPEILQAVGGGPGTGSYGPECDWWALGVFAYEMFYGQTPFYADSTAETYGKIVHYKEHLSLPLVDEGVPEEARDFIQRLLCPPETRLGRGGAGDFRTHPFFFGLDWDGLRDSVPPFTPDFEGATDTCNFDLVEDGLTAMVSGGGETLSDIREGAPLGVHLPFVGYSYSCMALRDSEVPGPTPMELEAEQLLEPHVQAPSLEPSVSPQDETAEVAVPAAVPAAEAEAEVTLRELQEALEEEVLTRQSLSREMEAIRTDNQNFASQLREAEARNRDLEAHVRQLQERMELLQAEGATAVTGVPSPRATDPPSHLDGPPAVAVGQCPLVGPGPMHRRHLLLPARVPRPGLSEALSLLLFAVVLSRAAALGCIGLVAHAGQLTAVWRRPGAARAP

[6] = target: Mitogen-activated protein kinase kinase kinase 10 (Homo sapiens) (UniProt Q02779); test: Inhibition of MLK2 (unknown origin) assessed as residual activity at 100 nM by KINOMEscan analysis relative to control
Chain of Mitogen-activated protein kinase kinase kinase 10 (Homo sapiens) (Q02779 whole entry, looked up): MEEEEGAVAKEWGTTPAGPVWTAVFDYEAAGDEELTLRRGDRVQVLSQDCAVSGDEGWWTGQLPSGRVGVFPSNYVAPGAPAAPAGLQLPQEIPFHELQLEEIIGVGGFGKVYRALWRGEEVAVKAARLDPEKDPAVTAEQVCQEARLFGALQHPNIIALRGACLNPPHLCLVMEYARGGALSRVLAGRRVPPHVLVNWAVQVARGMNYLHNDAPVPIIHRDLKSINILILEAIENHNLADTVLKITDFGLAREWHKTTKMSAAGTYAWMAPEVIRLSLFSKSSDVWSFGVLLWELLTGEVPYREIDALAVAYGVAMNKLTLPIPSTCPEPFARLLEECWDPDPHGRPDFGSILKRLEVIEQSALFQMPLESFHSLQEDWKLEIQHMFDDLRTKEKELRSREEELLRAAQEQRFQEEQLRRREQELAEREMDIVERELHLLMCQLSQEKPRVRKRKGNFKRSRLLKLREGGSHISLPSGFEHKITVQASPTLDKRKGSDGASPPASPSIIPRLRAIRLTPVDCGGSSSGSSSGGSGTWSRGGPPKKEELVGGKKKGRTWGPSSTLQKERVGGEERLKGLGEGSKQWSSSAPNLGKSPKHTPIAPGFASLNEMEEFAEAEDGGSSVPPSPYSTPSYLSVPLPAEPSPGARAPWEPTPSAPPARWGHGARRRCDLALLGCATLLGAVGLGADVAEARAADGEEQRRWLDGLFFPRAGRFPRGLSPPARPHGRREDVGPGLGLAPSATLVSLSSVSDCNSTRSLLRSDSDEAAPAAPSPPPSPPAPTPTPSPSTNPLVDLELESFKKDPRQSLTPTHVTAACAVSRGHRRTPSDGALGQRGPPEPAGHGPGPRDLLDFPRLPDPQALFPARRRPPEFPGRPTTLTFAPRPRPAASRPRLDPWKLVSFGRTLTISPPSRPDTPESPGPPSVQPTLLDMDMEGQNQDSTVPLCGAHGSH

[7] = target: T3, Cyclin-dependent kinase 11A (Homo sapiens) (UniProt Q9UQ88); test: Inhibition of CDC2L2 (unknown origin) assessed as residual activity at 100 nM by KINOMEscan analysis relative to control
T3 sequence (whole entry): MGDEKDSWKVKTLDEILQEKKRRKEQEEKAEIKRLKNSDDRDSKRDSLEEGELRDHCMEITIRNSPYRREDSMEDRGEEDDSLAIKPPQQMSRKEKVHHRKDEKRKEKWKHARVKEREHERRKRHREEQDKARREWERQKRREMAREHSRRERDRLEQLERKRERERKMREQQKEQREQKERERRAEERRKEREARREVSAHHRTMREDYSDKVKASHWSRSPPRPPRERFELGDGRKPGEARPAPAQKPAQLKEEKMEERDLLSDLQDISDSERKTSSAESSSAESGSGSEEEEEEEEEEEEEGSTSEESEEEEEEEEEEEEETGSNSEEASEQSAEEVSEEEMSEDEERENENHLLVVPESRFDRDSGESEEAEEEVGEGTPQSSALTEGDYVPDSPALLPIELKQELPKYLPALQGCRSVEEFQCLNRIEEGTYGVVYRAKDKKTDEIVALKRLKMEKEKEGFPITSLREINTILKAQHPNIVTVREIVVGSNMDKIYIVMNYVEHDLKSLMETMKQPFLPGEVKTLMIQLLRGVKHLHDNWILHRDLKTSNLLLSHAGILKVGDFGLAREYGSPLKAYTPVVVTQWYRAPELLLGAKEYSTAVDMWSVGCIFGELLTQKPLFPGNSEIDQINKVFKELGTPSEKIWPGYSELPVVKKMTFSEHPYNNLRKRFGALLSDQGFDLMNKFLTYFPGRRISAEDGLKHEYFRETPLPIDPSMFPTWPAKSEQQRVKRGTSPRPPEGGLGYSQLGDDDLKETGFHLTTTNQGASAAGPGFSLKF

[8] = target: Ribosomal protein S6 kinase beta-1 (Homo sapiens) (UniProt P23443); test: Inhibition of S6K1 (unknown origin) assessed as residual activity at 100 nM by KINOMEscan analysis relative to control
Chain of Ribosomal protein S6 kinase beta-1 (Homo sapiens) (P23443 whole entry, looked up): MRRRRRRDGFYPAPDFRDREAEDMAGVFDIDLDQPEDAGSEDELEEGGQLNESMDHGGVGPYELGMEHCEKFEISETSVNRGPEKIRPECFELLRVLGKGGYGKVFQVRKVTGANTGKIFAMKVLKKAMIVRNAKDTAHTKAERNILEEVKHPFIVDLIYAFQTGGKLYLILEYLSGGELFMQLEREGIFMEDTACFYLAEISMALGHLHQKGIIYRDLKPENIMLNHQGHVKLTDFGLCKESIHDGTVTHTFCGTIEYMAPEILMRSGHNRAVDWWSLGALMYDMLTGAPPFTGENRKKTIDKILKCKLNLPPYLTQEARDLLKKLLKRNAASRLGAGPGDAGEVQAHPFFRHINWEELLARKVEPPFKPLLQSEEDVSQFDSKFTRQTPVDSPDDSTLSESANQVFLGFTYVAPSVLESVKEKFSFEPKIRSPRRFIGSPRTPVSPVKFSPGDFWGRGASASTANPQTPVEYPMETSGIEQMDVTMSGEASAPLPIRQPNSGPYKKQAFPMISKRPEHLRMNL

**Q.** With CNCc1ccccc1-c1csc([C@@H](C)Nc2nc(C)nc3cc(OC)c(OC)cc23)c1 [BAY-293] as the compound, how does the Activity [1] read?
**A.** inactive

**Q.** With COc1cc2nc(C)nc(N[C@H](C)c3cccc(-c4cn[nH]c4)c3)c2cc1OC as the compound, how does the Activity [2] read?
**A.** 100%

**Q.** Which results are given for COc1cc2ncnc(N[C@H](C)c3cccc4ccccc34)c2cc1OC?
**A.** Activity [3]: 99%; Activity [4]: 100%; Activity [5]: 100%; Activity [6]: 100%; Activity [7]: 82%; Activity [8]: 77%
